Measured values reported in ChEMBL document CHEMBL3259586, “Localization and interaction of hydroxyflavones with lipid bilayer model membranes: a study using DSC and multinuclear NMR” (Eur J Med Chem, 2014).
Converted amounts (≈) assume the structure as drawn. The source made the active and inactive calls. The calls are words filed in the database; no cut-off is given here.

Legend:
[1] = Binding affinity to multilamellar vesicles of DPPC assessed as increase in chemical shift anisotropy at 323 K by [31P]-NMR spectroscopic analysis
Outline: (§1)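 Lipid held at 100 mM for NMR samples with flavone at 10 to 50 mM; multilamellar vesicles from chloroform-dissolved DPPC; unilamellar vesicles made by sonicating lipid dispersions at 50% duty cycle until optically clear.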

HepG2 = assay: Antiproliferative activity against human HepG2 cells assessed as cell growth at 10^-4 ug/ml after 48 hrs by sulforhodamine B assay relative to control; format: functional; conditions: HepG2, 48 h, read-out: Activity
Outline: (§2)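 Sulforhodamine B assay; cells grown in RPMI 1640 with 10% fetal bovine serum and 2 mM L-glutamine; compounds dissolved in DMSO, diluted into culture medium; incubated 48 h under standard conditions; percent growth inhibition calculated.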

Lipid bilayer [2] = assay: Binding affinity to DPPC lipid bilayer assessed as melting temperature at 1:10 drug to DPPC molar ratio by differential scanning calorimetric analysis
Outline: (§3)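 DPPC multilamellar vesicles made from chloroform lipid solution, lipid held at 50 mM, drug/lipid molar ratios 1:20 to 1:2; DSC heating scans give pretransition (Tp) and main transition (Tm) temperatures; repeat scans of the same samples.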

Lipid bilayer [3] = assay: Binding affinity to unilamellar vesicles of DPPC in D2O at 1:5 drug to lipid molar ratio at 323 K by [13C]-NMR spectroscopic analysis; outline: as §1
MCF7 = assay: Antiproliferative activity against human MCF7 cells assessed as cell growth at 10^-4 ug/ml after 48 hrs by sulforhodamine B assay relative to control; format: functional; conditions: MCF7, 48 h, read-out: Activity; outline: as §2
[4] = system: Radical scavenging activity; assay: Antioxidant activity assessed as DPPH radical scavenging activity after 30 mins; format: functional
Outline: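 Test compounds at varied concentrations added to methanolic DPPH with 0.1 M Tris-HCl buffer; absorbance read at 517 nm after 30 min incubation; IC50 read graphically from dose-response curves; at least three experiments.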

[5] = Binding affinity to multilamellar vesicles after 2 hrs by centrifugation method
Lipid bilayer [6] = assay: Binding affinity to DPPC lipid bilayer assessed as pre-transition temperature at 1:20 drug to DPPC molar ratio by differential scanning calorimetric analysis; outline: as §3
Lipid bilayer [7] = assay: Binding affinity to DPPC lipid bilayer assessed as pre-transition temperature at 1:2 drug to DPPC molar ratio by differential scanning calorimetric analysis; outline: as §3
[8] = Binding affinity to multilamellar vesicles by NMR titration method
Outline: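 NMR titration with drug held at 10 mM and lipid varied 1-10 mM; lipid stock in D2O, drug stock in methanol, both diluted; TSP added as reference; fraction bound derived from chemical shift changes.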

Lipid bilayer [9] = assay: Binding affinity to DPPC lipid bilayer assessed as decrease in melting temperature by differential scanning calorimetric analysis; outline: as §3
K562 = assay: Antiproliferative activity against human K562 cells assessed as cell growth at 10^-4 ug/ml after 48 hrs by sulforhodamine B assay relative to control; format: functional; conditions: K562, 48 h, read-out: Activity; outline: as §2
Lipid bilayer [10] = assay: Binding affinity to unilamellar vesicles of DPPC in D2O at 1:5 drug to lipid molar ratio at 323 K by [1H]-NMR spectroscopic analysis; outline: as §1
Lipid bilayer [11] = assay: Binding affinity to DPPC lipid bilayer assessed as melting temperature at 1:2 drug to DPPC molar ratio by differential scanning calorimetric analysis; outline: as §3
Lipid bilayer [12] = assay: Binding affinity to DPPC lipid bilayer assessed as melting temperature at 1:20 drug to DPPC molar ratio by differential scanning calorimetric analysis; outline: as §3
Lipid bilayer [13] = assay: Binding affinity to DPPC lipid bilayer assessed as melting temperature at 1:5 drug to DPPC molar ratio by differential scanning calorimetric analysis; outline: as §3
Lipid bilayer [14] = assay: Binding affinity to DPPC lipid bilayer assessed as pre-transition temperature at 1:5 drug to DPPC molar ratio by differential scanning calorimetric analysis; outline: as §3
Lipid bilayer [15] = assay: Binding affinity to DPPC lipid bilayer assessed as pre-transition temperature at 1:10 drug to DPPC molar ratio by differential scanning calorimetric analysis; outline: as §3
[16] = Binding affinity to multilamellar vesicles of DPPC at 1:10 to 1:2 drug to lipid molar ratio at 323 K by [31P]-NMR spectroscopic analysis; outline: as §1
Lipid bilayer [17] = assay: Binding affinity to unilamellar vesicles of DPPC in D2O at 1:5 drug to lipid molar ratio at 323 K by 2D-NOESY spectroscopic analysis; outline: as §1
[18] = Binding affinity to multilamellar vesicles at 100 uM after 2 hrs by centrifugation method relative to control

Row | Structure (SMILES) | Activity [1] | growth at 0.0001 µg/mL (HepG2) | Tm (Lipid bilayer [2]) | Activity (Lipid bilayer [3]) | growth at 0.0001 µg/mL (MCF7) | IC50 [4] | Kapp [5] | T (Lipid bilayer [6]) | T (Lipid bilayer [7]) | Kapp [8] | Activity (Lipid bilayer [9]) | growth at 0.0001 µg/mL (K562) | Activity (Lipid bilayer [10]) | Tm (Lipid bilayer [11]) | Tm (Lipid bilayer [12]) | Tm (Lipid bilayer [13]) | T (Lipid bilayer [14]) | T (Lipid bilayer [15]) | Activity [16] | Activity (Lipid bilayer [17]) | also measured
1 | O=c1cc(-c2ccccc2)oc2cccc(O)c12 [5-HYDROXYFLAVONE] | Dose-dependent effect | 88.8% | 40.7 °C | Active | 28.6% | 23.8 µg/mL (≈ 99.9 µM) | 313 M⁻¹ | 32.3 °C | 30.3 °C | 229 M⁻¹ | Dose-dependent effect | 26.7% | Active | 39.6 °C | 41.1 °C | 40.6 °C | 32 °C | 32 °C | – | – | –
2 | O=c1cc(-c2ccccc2)oc2ccc(O)cc12 [6-HYDROXYFLAVONE] | – | 82.8% | 37.3 °C | Active | 28.8% | 22.1 µg/mL (≈ 92.8 µM) | 800 M⁻¹ | – | – | 572 M⁻¹ | Dose-dependent effect | 13.3% | Active | 36.9 °C | 37.4 °C | 37.1 °C | – | – | Active | Active | –
3 | O=c1cc(-c2ccccc2)oc2cc(O)ccc12 [7-HYDROXYFLAVONE] | Dose-dependent effect | 98.8% | 40.5 °C | Active | 26.6% | 24.2 µg/mL (≈ 102 µM) | 450 M⁻¹ | 31.9 °C | 27.4 °C | 311 M⁻¹ | Dose-dependent effect | 22.3% | Active | 39.8 °C | 40.7 °C | 40.4 °C | – | 31.8 °C | – | – | –
4 | O=c1cc(-c2ccccc2)oc2cc(O)c(O)c(O)c12 [BAICALEIN] | – | 70.6% | 39.7 °C | Active | -8.9% | 18.2 µg/mL (≈ 67.3 µM) | 252 M⁻¹ | 32.1 °C | 33.8 °C | 215 M⁻¹ | Dose-dependent effect | 16.7% | Active | 40.9 °C | 40.4 °C | 40.6 °C | 32.9 °C | 30.2 °C | Active | Active | –
5 | O=c1cc(-c2ccccc2)oc2cc(O)cc(O)c12 [CHRYSIN] | – | 76.7% | 39.8 °C | Active | 25.9% | 20.4 µg/mL (≈ 80.2 µM) | 759 M⁻¹ | 31 °C | 31.6 °C | 532 M⁻¹ | Dose-dependent effect | 38.3% | Active | 40.1 °C | 40.6 °C | 39.9 °C | 30.5 °C | 30.4 °C | Active | – | –
6 | O=c1cc(-c2ccccc2)oc2ccccc12 [FLAVONE] | – | -7.6% | 36.7 °C | Active | 50.3% | > 100 µg/mL | 19600 M⁻¹ | – | – | 1820 M⁻¹ | Dose-dependent effect | 56.8% | Active | 36.3 °C | 37.2 °C | 36.4 °C | – | – | Active | – | Activity [18]: 80%
